Columns and labels:
Type in all cases: cell-based
GABA transporter 2 = target: T1, GABA transporter 2 (Mus musculus, UniProt P31651); experiment: Inhibition of mouse BGT1 expressed in HEK293 cells assessed as reduction in [3H]GABA uptake after 3 mins by scintillation counting method; details: read-out: IC50
T1 sequence (P31651 whole entry): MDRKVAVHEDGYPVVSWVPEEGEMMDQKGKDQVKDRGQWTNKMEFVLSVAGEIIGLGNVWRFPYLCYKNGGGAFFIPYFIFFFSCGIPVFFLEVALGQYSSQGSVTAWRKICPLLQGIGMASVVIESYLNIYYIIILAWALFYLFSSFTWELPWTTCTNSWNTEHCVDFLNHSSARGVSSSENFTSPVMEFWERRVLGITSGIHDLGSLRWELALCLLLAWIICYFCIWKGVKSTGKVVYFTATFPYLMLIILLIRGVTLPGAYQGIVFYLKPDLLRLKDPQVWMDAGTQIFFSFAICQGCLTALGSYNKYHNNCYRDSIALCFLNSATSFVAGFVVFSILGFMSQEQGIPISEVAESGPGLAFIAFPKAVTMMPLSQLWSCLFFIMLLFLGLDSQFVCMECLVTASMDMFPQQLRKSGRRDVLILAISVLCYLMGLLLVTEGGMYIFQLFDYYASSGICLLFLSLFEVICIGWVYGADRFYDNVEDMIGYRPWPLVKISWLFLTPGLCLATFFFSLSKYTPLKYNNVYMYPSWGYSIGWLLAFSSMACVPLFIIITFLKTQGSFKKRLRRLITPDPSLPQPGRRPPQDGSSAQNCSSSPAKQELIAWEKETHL
How it was run: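 HEK293 lines stably expressing a single mouse GAT subtype, kept under blasticidin-S (5 µg/mL) selection. Cells were assayed about 24 h after plating with 30 nM [3H]GABA plus varying compound concentrations for 3 min at 37 °C in HBSS buffered with 20 mM HEPES (1 mM CaCl2, 1 mM MgCl2, pH 7.4). Cells were washed ice-cold and radioactivity counted. IC50 came from sigmoidal variable-slope fits.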

[1] = target: Sodium- and chloride-dependent GABA transporter 3 (Homo sapiens, UniProt P48066, L314Q); experiment: Inhibition of human GAT3 L314Q mutant expresses in tsA201 cells assessed as reduction in [3H]GABA uptake after 3 mins by scintillation counting method
Sequence of Sodium- and chloride-dependent GABA transporter 3 (P48066 whole entry L314Q): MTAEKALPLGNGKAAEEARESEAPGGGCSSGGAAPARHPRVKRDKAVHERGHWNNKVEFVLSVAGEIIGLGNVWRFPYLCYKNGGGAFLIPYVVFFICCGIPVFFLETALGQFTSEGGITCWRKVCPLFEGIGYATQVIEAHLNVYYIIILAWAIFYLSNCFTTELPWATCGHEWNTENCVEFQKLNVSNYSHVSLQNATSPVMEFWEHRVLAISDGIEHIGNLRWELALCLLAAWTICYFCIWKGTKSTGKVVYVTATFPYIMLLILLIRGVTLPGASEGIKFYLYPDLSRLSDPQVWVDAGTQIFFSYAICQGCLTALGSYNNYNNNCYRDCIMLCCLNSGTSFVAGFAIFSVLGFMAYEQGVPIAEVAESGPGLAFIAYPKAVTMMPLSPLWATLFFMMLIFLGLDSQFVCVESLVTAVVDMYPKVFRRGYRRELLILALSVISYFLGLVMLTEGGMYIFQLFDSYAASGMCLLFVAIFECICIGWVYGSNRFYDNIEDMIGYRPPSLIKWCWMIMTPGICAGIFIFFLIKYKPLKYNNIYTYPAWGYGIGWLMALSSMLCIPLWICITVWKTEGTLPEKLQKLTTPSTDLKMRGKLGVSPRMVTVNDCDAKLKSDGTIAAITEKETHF
How it was run: (§1)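 Site-directed mutant transporters transiently transfected (PolyFect) into tsA201 cells, plated and used about 24 h later. Cells were washed with HBSS containing 20 mM HEPES, 1 mM CaCl2 and 1 mM MgCl2, pH 7.4. Uptake of 30 nM [3H]GABA was run with varied inhibitor concentrations for 3 min at 37 °C, then three ice-cold washes and scintillation counting. IC50 was taken from variable-slope sigmoidal fits. Triplicates, at least three independent experiments.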

[2] = target: T2, Sodium- and chloride-dependent betaine transporter (Homo sapiens, UniProt P48065); experiment: Inhibition of human BGT1 expresses in tsA201 cells assessed as reduction in [3H]GABA uptake after 3 mins by scintillation counting method
T2 sequence (P48065 whole entry): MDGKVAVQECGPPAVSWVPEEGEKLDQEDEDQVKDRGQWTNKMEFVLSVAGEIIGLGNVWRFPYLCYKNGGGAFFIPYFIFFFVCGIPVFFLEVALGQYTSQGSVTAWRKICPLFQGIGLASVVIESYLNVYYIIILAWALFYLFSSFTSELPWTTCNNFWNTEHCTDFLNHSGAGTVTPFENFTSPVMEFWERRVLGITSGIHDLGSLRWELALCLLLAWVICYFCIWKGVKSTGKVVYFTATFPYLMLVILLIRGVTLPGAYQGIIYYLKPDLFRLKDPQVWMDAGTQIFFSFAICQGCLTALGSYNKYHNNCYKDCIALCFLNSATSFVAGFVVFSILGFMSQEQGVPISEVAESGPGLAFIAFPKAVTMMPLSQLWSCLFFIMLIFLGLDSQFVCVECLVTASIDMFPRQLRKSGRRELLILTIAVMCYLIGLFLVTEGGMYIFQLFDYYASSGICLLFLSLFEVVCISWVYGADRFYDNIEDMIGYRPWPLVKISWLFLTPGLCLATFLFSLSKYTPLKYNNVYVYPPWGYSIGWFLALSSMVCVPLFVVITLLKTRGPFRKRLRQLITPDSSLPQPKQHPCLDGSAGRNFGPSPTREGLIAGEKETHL
How it was run: (§2)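 tsA201 cells transiently transfected with wild-type or mutant human BGT1 (PolyFect) were plated about 24 h before assay. Three ice-cold washes followed, then scintillation counting.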

[3] = target: Sodium- and chloride-dependent betaine transporter (Homo sapiens, UniProt P48065, Q299L); experiment: Inhibition of human BGT1 Q299L mutant expressed in tsA201 cells assessed as reduction in [3H]GABA uptake after 3 mins by scintillation counting method
Sequence of Sodium- and chloride-dependent betaine transporter (Homo sapiens, UniProt P48065, Q299L) (P48065 whole entry Q299L): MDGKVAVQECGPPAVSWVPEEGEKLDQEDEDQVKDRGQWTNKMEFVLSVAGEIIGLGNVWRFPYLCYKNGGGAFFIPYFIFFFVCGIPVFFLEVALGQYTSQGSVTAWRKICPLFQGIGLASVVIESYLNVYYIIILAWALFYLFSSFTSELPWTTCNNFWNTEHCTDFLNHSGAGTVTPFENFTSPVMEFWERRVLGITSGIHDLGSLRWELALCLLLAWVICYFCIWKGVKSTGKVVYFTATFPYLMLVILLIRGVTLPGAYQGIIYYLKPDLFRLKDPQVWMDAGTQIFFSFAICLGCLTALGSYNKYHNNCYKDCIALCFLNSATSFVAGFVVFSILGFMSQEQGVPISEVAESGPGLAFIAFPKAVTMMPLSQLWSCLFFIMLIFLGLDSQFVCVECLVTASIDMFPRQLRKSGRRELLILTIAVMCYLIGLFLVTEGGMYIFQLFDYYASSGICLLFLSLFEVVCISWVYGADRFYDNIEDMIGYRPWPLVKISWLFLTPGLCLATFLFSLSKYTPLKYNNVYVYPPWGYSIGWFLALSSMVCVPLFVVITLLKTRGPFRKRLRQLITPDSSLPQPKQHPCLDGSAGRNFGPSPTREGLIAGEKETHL
How it was run: as §1, with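 “7.4.” for “7.4. Uptake of 30 nM [3H]GABA was run with varied inhibitor concentrations for 3 min at 37 °C, then three ice-cold washes and scintillation counting.”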

[4] = target: Sodium- and chloride-dependent betaine transporter (Homo sapiens, UniProt P48065, Y453S/Y454A); experiment: Inhibition of human BGT1 Y453S/Y454A double mutant expressed in tsA201 cells assessed as reduction in [3H]GABA uptake after 3 mins by scintillation counting method; how it was run: as §2
Sequence of Sodium- and chloride-dependent betaine transporter (Homo sapiens, UniProt P48065, Y453S/Y454A) (P48065 whole entry Y453S/Y454A): as the sequence (P48065 whole entry Q299L) above, with L299Q, Y453S, Y454A counted along it

[5] = target: Sodium- and chloride-dependent betaine transporter (Homo sapiens, UniProt P48065, I386F); experiment: Inhibition of human BGT1 I386F mutant expressed in tsA201 cells assessed as reduction in [3H]GABA uptake after 3 mins by scintillation counting method; how it was run: as §2
Sequence of Sodium- and chloride-dependent betaine transporter (Homo sapiens, UniProt P48065, I386F) (P48065 whole entry I386F): as the sequence (P48065 whole entry Q299L) above, with L299Q, I386F counted along it

Structure (SMILES) | IC50 (GABA transporter 2) [µM] | IC50 [1] [µM] | IC50 ([2]; read-out: IC50) [µM] | IC50 [3] [µM] | IC50 ([4]; read-out: IC50) [µM] | IC50 ([5]; read-out: IC50) [µM] | IC50 ([2]; read-out: pIC50 (converted)) [µM] | IC50 ([4]; read-out: pIC50 (converted)) [µM] | IC50 ([5]; read-out: pIC50 (converted)) [µM]
O=C(NC1CCN(Cc2ccccc2)CC1)c1ccc(Cl)cc1Cl | 32 | 460 | 18 | 3 | 6 | 8 |  |  | 
O=C(NC1CCN(Cc2ccccc2)CC1)c1ccc(Cl)nc1Cl | 37 | 405 | 44 | 8 | 15 | 47 | 40.7 | 12.9 | 43.7

— ChEMBL document CHEMBL4028872, “Structure-Activity Relationship, Pharmacological Characterization, and Molecular Modeling of Noncompetitive Inhibitors of the Betaine/γ-Aminobutyric Acid Transporter 1 (BGT1)” (J Med Chem, 2017)
